Experimental data taken from ChEMBL document CHEMBL1145814, “Antiretroviral activity of semisynthetic derivatives of glycopeptide antibiotics” (J Med Chem, 2003).
Converted amounts (≈) assume the structure as drawn. “And” between values parts separate entries of the source, which are not always exact repeats. Identical values can stand only once. Blank lines part the entries; values can stand above or below the compound they belong to.

Experiments:
L1210 = test: Inhibitory concentration of compound against proliferation of murine lukemia cells L1210 was determined; type: functional, cell-based; settings: Mus musculus
Procedure, shortened: (§1)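 (5–7.5) × 10^4 cells per well were incubated with test compound at 37 °C in a humidified CO2 atmosphere. L1210 murine leukemia cells grew for 48 h, and CEM and Molt4/clone 8 human lymphocytes grew for 72 h. Cells were then counted with a Coulter counter. IC50 is the concentration inhibiting proliferation by 50%.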

Mus musculus [1] = species on record: Mus musculus; test: Minimal inhibitory concentration required to cause a microscopic detectable alteration of C3H/3T3 embryo murine fibroblast cell morphology; type: functional
Procedure, shortened: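 Uninfected C3H/3T3 murine embryo fibroblast cultures were exposed to test compound and checked microscopically for changes in cell morphology. The MIC is the concentration causing a microscopically detectable alteration of morphology.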

[2] = test system: Human immunodeficiency virus 2; test: Concentration required to protect human T-lymphocytic cells against the cytopathogenicity of HIV-2; type: functional, organism-based
CCRF-CEM = test: Inhibitory concentration against proliferation of human T-lymphocytic (CEM) cells; type: functional, cell-based; procedure, shortened: as §1
Mus musculus [3] = species on record: Mus musculus; test: Effective concentration of compound required to protect C3H/3T3 embryo murine fibroblasts against the MSV induced transformation; type: functional, organism-based
Procedure, shortened: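 Monolayer murine embryo fibroblast C3H/3T3 cultures were infected with Moloney murine sarcoma virus at 75 focus-forming units and cultured with test compound. Transformation was examined microscopically on day 6 postinfection. EC50 is the concentration protecting cells against MSV-induced transformation by 50%.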

MOLT-4 = test: Inhibitory concentration of compound against proliferation of human T-lymphocytic cells MOLT-4/C8 was determined; type: functional, cell-based; procedure, shortened: as §1
[4] = test system: Human immunodeficiency virus 1; test: Effective concentration of compound required to protect human T-lymphocytic cells against the cytopathogenicity of HIV-1; type: functional, organism-based

SMILES: CN(Cc1ccc(Cl)cc1)Cc1c(O)cc2c(c1O)-c1cc(ccc1O)C1NC(=O)C3NC(=O)C4NC(=O)C(Cc5ccc(c(Cl)c5)Oc5cc3cc(c5O)Oc3ccc(cc3Cl)C(O)C(NC1=O)C(=O)N[C@H]2C(=O)O)NC(=O)C(N)c1ccc(O)c(c1)Oc1cc(O)cc4c1 (stereo not given in full)
IC50 (L1210): > 100 µM
MIC (Mus musculus [1]): > 100 µM
EC50 ([2]; Human immunodeficiency virus 2): 20 µM
IC50 (CCRF-CEM; Homo sapiens, CCRF-CEM): > 100 µM
EC50 (Mus musculus [3]; Mus musculus, C3H/3T3): 11 µM
IC50 (MOLT-4): > 100 µM
EC50 ([4]; Human immunodeficiency virus 1): 17 µM

SMILES: CN[C@H](CC(C)C)C(=O)N[C@H]1C(=O)N[C@@H](CC(N)=O)C(=O)N[C@H]2C(=O)N[C@H]3C(=O)N[C@H](C(=O)N[C@H](C(=O)NCc4ccc(-c5ccccc5)cc4)c4cc(O)cc(O)c4-c4cc3ccc4O)[C@H](O[C@H]3C[C@](C)(N)[C@@H](O)[C@H](C)O3)c3ccc(cc3)Oc3cc2cc(c3O[C@@H]2O[C@H](CO)[C@@H](O)[C@H](O)[C@H]2O[C@H]2C[C@](C)(N)[C@@H](O)[C@H](C)O2)Oc2ccc(cc2Cl)[C@H]1O
IC50 (L1210): 41 µM
MIC (Mus musculus [1]): 4 µM (≈ 6.89 µg/mL)
EC50 ([2]; Human immunodeficiency virus 2): > 10 µM
IC50 (CCRF-CEM; Homo sapiens, CCRF-CEM): 35 µM
EC50 (Mus musculus [3]; Mus musculus, C3H/3T3): > 0.8 µM
IC50 (MOLT-4): 34 µM
EC50 ([4]; Human immunodeficiency virus 1): > 10 µM

SMILES: CCCCc1ccc(CN2CCN(Cc3c(O)cc4c(c3O)-c3cc(ccc3O)C3NC(=O)C5NC(=O)C6NC(=O)C(Cc7ccc(c(Cl)c7)Oc7cc5cc(c7O)Oc5ccc(cc5Cl)C(O)C(NC3=O)C(=O)N[C@H]4C(=O)NC)NC(=O)C(N)c3ccc(O)c(c3)Oc3cc(O)cc6c3)CC2)cc1 (stereo not given in full)
IC50 (L1210): 61 µM
MIC (Mus musculus [1]): > 20 µM
EC50 [2]: 3 µM and 6.3 µM
IC50 (CCRF-CEM; Homo sapiens, CCRF-CEM): > 500 µM
IC50 (CCRF-CEM; ccrf-cem): > 250 µM
EC50 (Mus musculus [3]; Mus musculus, C3H/3T3): 3.6 µM
IC50 (MOLT-4): > 500 µM
EC50 [4]: 1.7 µM and 3.5 µM

SMILES: O=C1NC2C(=O)NC3C(=O)NC4C(=O)NC(C(=O)N[C@@H](C(=O)O)c5cc(O)cc(O)c5-c5cc4ccc5O)C(O)c4ccc(c(Cl)c4)Oc4cc3cc(c4O)Oc3ccc(cc3Cl)CC1NC(=O)C(NC(=O)C13CC4CC(CC(C4)C1)C3)c1ccc(O)c(c1)Oc1cc(O)cc2c1 (stereo not given in full)
IC50 (L1210): 33 µM
MIC (Mus musculus [1]): 100 µM (≈ 136 µg/mL)
EC50 ([2]; Human immunodeficiency virus 2): 4 µM
IC50 (CCRF-CEM; Homo sapiens, CCRF-CEM): 83 µM
EC50 (Mus musculus [3]; Mus musculus, C3H/3T3): 11 µM
IC50 (MOLT-4): 39 µM
EC50 ([4]; Human immunodeficiency virus 1): 10 µM

SMILES: COC(=O)[C@@H]1NC(=O)C2NC(=O)C(NC(=O)C3NC(=O)C4NC(=O)C(Cc5ccc(c(Cl)c5)Oc5cc3cc(c5O)Oc3ccc(cc3Cl)C2O)NC(=O)C(N)c2ccc(O)c(c2)Oc2cc(O)cc4c2)c2ccc(O)c(c2)-c2c(O)cc(O)cc21 (stereo not given in full)
IC50 (L1210): 364 µM
MIC (Mus musculus [1]): > 100 µM
EC50 ([2]; Human immunodeficiency virus 2): 15 µM
IC50 (CCRF-CEM; Homo sapiens, CCRF-CEM): 248 µM
EC50 (Mus musculus [3]; Mus musculus, C3H/3T3): 12 µM
IC50 (MOLT-4): > 500 µM
EC50 ([4]; Human immunodeficiency virus 1): 9.5 µM

SMILES: CN[C@H](CC(C)C)C(=O)N[C@H]1C(=O)N[C@@H](CC(N)=O)C(=O)N[C@H]2C(=O)N[C@H]3C(=O)N[C@H](C(=O)N[C@H](C(=O)O)c4cc(O)cc(O)c4-c4cc3ccc4O)[C@H](O)c3ccc(c(Cl)c3)Oc3cc2cc(c3O[C@@H]2O[C@H](CO)[C@@H](O)[C@H](O)[C@H]2O[C@H]2C[C@](C)(N)[C@H](O)[C@H](C)O2)Oc2ccc(cc2Cl)[C@H]1O [VANCOMYCIN]
IC50 (L1210): > 500 µM
MIC (Mus musculus [1]): > 100 µM
EC50 ([2]; Human immunodeficiency virus 2): > 250 µM
IC50 (CCRF-CEM; Homo sapiens, CCRF-CEM): > 500 µM
EC50 (Mus musculus [3]; Mus musculus, C3H/3T3): > 100 µM
IC50 (MOLT-4): > 500 µM
EC50 ([4]; Human immunodeficiency virus 1): > 250 µM

SMILES: CN[C@@H](CC(C)C)C(=O)NC1C(=O)N[C@@H](CC(N)=O)C(=O)NC2C(=O)NC3C(=O)NC(C(=O)N[C@@H](C(=O)O)c4cc(O)cc(O)c4-c4cc3ccc4O)C(O)c3ccc(c(Cl)c3)Oc3cc2cc(c3O)Oc2ccc(cc2Cl)C1O (stereo not given in full)
IC50 (L1210): > 500 µM
MIC (Mus musculus [1]): > 100 µM
EC50 ([2]; Human immunodeficiency virus 2): > 250 µM
IC50 (CCRF-CEM; Homo sapiens, CCRF-CEM): > 500 µM
EC50 (Mus musculus [3]; Mus musculus, C3H/3T3): > 100 µM
IC50 (MOLT-4): > 500 µM
EC50 ([4]; Human immunodeficiency virus 1): 65 µM

SMILES: CN[C@H](CC(C)C)C(=O)N[C@H]1C(=O)N[C@@H](CC(N)=O)C(=O)N[C@H]2C(=O)N[C@H]3C(=O)N[C@H](C(=O)N[C@H](C(=O)O)c4cc(O)c(CNCc5ccc(-c6ccc(Cl)cc6)cc5)c(O)c4-c4cc3ccc4O)[C@H](O[C@H]3C[C@](C)(N)[C@@H](O)[C@H](C)O3)c3ccc(cc3)Oc3cc2cc(c3O[C@@H]2O[C@H](CO)[C@@H](O)[C@H](O)[C@H]2O[C@H]2C[C@](C)(N)[C@@H](O)[C@H](C)O2)Oc2ccc(cc2Cl)[C@H]1O
IC50 (L1210): 136 µM
MIC (Mus musculus [1]): > 20 µM
EC50 ([2]; Human immunodeficiency virus 2): > 50 µM
IC50 (CCRF-CEM; Homo sapiens, CCRF-CEM): 106 µM
EC50 (Mus musculus [3]; Mus musculus, C3H/3T3): > 4 µM
IC50 (MOLT-4): 72 µM
EC50 ([4]; Human immunodeficiency virus 1): 22 µM

The next compounds have a lower IC50 (L1210) than those just listed; values first:

IC50 (L1210): 20 µM
EC50 ([2]; Human immunodeficiency virus 2): > 50 µM
IC50 (CCRF-CEM; Homo sapiens, CCRF-CEM): 106 µM
IC50 (MOLT-4): > 50 µM
EC50 ([4]; Human immunodeficiency virus 1): 20 µM
SMILES: CCCCc1ccc(CN2CCN(Cc3c(O)cc4c(c3O)-c3cc(ccc3O)C3NC(=O)C5NC(=O)C6NC(=O)C(Cc7ccc(cc7)Oc7cc5cc(c7OC5OC(C(=O)O)C(O)C(O)C5N)Oc5ccc(cc5Cl)C(O)C(NC3=O)C(=O)N[C@H]4C(=O)O)NC(=O)C(NC)c3ccc(O)c(c3)Oc3cc(O)c(Cl)c6c3)CC2)cc1 (stereo not given in full)
MIC (Mus musculus [1]): 100 µM (≈ 163 µg/mL)
EC50 (Mus musculus [3]; Mus musculus, C3H/3T3): 6.9 µM

IC50 (L1210): 29 µM
EC50 [2]: 5 µM and 13 µM
IC50 (CCRF-CEM; Homo sapiens, CCRF-CEM): > 500 µM
IC50 (CCRF-CEM; ccrf-cem): > 250 µM
IC50 (MOLT-4): 108 µM
EC50 [4]: 4 µM
EC50 ([4]; Human immunodeficiency virus 1): 3 µM
SMILES: CCCCc1ccc(CN2CCN(Cc3c(O)cc4c(c3O)-c3cc(ccc3O)C3NC(=O)C5NC(=O)C6NC(=O)C(Cc7ccc(c(Cl)c7)Oc7cc5cc(c7O)Oc5ccc(cc5Cl)C(O)C(NC3=O)C(=O)N[C@H]4C(=O)NCCCN(C)C)NC(=O)C(N)c3ccc(O)c(c3)Oc3cc(O)cc6c3)CC2)cc1 (stereo not given in full)
MIC (Mus musculus [1]): 20 µM (≈ 30.5 µg/mL)
EC50 (Mus musculus [3]): 3.5 µM
EC50 (Mus musculus [3]; Mus musculus, C3H/3T3): 2.4 µM

IC50 (L1210): 30 µM
EC50 ([2]; Human immunodeficiency virus 2): 6 µM
IC50 (CCRF-CEM; Homo sapiens, CCRF-CEM): 123 µM
IC50 (MOLT-4): 26 µM
EC50 ([4]; Human immunodeficiency virus 1): 7 µM
SMILES: NC1C(=O)NC2Cc3ccc(c(Cl)c3)Oc3cc4cc(c3O)Oc3ccc(cc3Cl)C(O)C3NC(=O)C(NC(=O)C4NC(=O)C(NC2=O)c2cc(O)cc(c2)Oc2cc1ccc2O)c1ccc(O)c(c1)-c1c(O)cc(O)cc1[C@H](C(=O)NC1C2CC4CC(C2)CC1C4)NC3=O (stereo not given in full)
MIC (Mus musculus [1]): > 100 µM
EC50 (Mus musculus [3]; Mus musculus, C3H/3T3): 2.1 µM

IC50 (L1210): 15 µM
EC50 ([2]; Human immunodeficiency virus 2): > 10 µM
IC50 (CCRF-CEM; Homo sapiens, CCRF-CEM): 8.6 µM
IC50 (MOLT-4): 7.7 µM
EC50 ([4]; Human immunodeficiency virus 1): > 10 µM
SMILES: CN[C@H](CC(C)C)C(=O)N[C@H]1C(=O)N[C@@H](CC(N)=O)C(=O)N[C@H]2C(=O)N[C@H]3C(=O)N[C@H](C(=O)N[C@H](C(=O)NCc4ccc(-c5ccc(Cl)cc5)cc4)c4cc(O)cc(O)c4-c4cc3ccc4O)[C@H](O[C@H]3C[C@](C)(N)[C@@H](O)[C@H](C)O3)c3ccc(cc3)Oc3cc2cc(c3O[C@@H]2O[C@H](CO)[C@@H](O)[C@H](O)[C@H]2O[C@H]2C[C@](C)(N)[C@@H](O)[C@H](C)O2)Oc2ccc(cc2Cl)[C@H]1O
MIC (Mus musculus [1]): 4 µM (≈ 7.03 µg/mL)
EC50 (Mus musculus [3]; Mus musculus, C3H/3T3): > 0.8 µM

IC50 (L1210): 22 µM
EC50 ([2]; Human immunodeficiency virus 2): 6 µM
IC50 (CCRF-CEM; Homo sapiens, CCRF-CEM): 104 µM
IC50 (MOLT-4): 25 µM
EC50 ([4]; Human immunodeficiency virus 1): 13 µM
SMILES: O=C(NC1C(=O)NC2Cc3ccc(c(Cl)c3)Oc3cc4cc(c3O)Oc3ccc(cc3Cl)C(O)C3NC(=O)C(NC(=O)C4NC(=O)C(NC2=O)c2cc(O)cc(c2)Oc2cc1ccc2O)c1ccc(O)c(c1)-c1c(O)cc(O)cc1[C@H](C(=O)O)NC3=O)OC12CC3CC(CC(C3)C1)C2 (stereo not given in full)
MIC (Mus musculus [1]): > 20 µM
EC50 (Mus musculus [3]; Mus musculus, C3H/3T3): 9.8 µM
